Reference: ChEMBL document CHEMBL4765405, “Design, synthesis and biological activities of novel pleuromutilin derivatives with a substituted triazole moiety as potent antibacterial agents” (Eur J Med Chem, 2020)
≈ marks a conversion by molar mass, not a printed value.

Key:
Type in all cases: functional
[1] = test system: Staphylococcus aureus; test: Antibacterial activity against methicillin-resistant Staphylococcus aureus ATCC 43300 after 24 hrs by CLSI based broth micro dilution method
Method in brief: (§1)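 Broth microdilution run per CLSI. MRSA ATCC 43300 served as the QC strain, with the CLSI QC range as reference. S. aureus AD3 and 144 are clinical isolates from Guangdong Province. Pleuromutilin and tiamulin were run as reference drugs.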

[2] = test system: Staphylococcus aureus; test: Antibacterial activity against Staphylococcus aureus ATCC 29213 after 24 hrs by CLSI based broth micro dilution method; method in brief: as §1
[3] = test system: Staphylococcus aureus; test: Antibacterial activity against Staphylococcus aureus AD3 after 24 hrs by CLSI based broth micro dilution method
Method in brief: (§2)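 CLSI broth microdilution MIC against S. aureus ATCC 43300 (MRSA), ATCC 29213, clinical isolates AD3 and 144 (Guangdong Province), and E. coli ATCC 25922; ATCC 43300 served as QC strain, with the CLSI quality control range as reference.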

[4] = test system: Staphylococcus aureus; test: Antibacterial activity against Staphylococcus aureus 144 after 24 hrs by CLSI based broth micro dilution method; method in brief: as §1
[5] = test system: Escherichia coli; test: Antibacterial activity against Escherichia coli ATCC 25922 after 24 hrs by CLSI based broth micro dilution method; method in brief: as §2
[6] = test system: Staphylococcus aureus; test: Bactericidal activity against methicillin-resistant Staphylococcus aureus ATCC 43300 preincubated 16 to 20 hrs followed by subculturing and measured after over night
Method in brief: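 MBC determined by the CLSI broth microdilution method against MRSA ATCC 43300, with ATCC 43300 also serving as the QC strain. Pleuromutilin and tiamulin were reference drugs.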

[7] = test system: Staphylococcus aureus; test: Bactericidal activity against Staphylococcus aureus ATCC 29213 preincubated 16 to 20 hrs followed by subculturing and measured after over night
Method in brief: (§3)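 MBC by CLSI broth microdilution on the same strain panel: S. aureus ATCC 43300, ATCC 29213, clinical isolates AD3 and 144, E. coli ATCC 25922; ATCC 43300 served as QC strain.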

[8] = test system: Staphylococcus aureus; test: Bactericidal activity against Staphylococcus aureus AD3 preincubated 16 to 20 hrs followed by subculturing and measured after over night; method in brief: as §3
[9] = test system: Staphylococcus aureus; test: Bactericidal activity against Staphylococcus aureus 144 preincubated 16 to 20 hrs followed by subculturing and measured after over night; method in brief: as §3
[10] = test system: Escherichia coli; test: Bactericidal activity against Escherichia coli ATCC 25922 preincubated 16 to 20 hrs followed by subculturing and measured after over night; method in brief: as §3
[11] = Ratio of MBC for bactericidal activity against methicillin-resistant Staphylococcus aureus ATCC 43300 to MIC for antibacterial activity against methicillin-resistant Staphylococcus aureus ATCC 4330

| Structure (SMILES) | MIC [1] [µg/mL] | MIC [2] [µg/mL] | MIC [3] [µg/mL] | MIC [4] [µg/mL] | MIC [5] [µg/mL] | MBC [6] [µg/mL] | MBC [7] [µg/mL] | MBC [8] [µg/mL] | MBC [9] [µg/mL] | MBC [10] [µg/mL] | Ratio [11] |
| --- | --- | --- | --- | --- | --- | --- | --- | --- | --- | --- | --- |
| C=C[C@]1(C)C[C@@H](OC(=O)CSc2ccccc2NC(=O)Cn2cc(CN3CCC(CCO)CC3)nn2)[C@]2(C)[C@H](C)CC[C@]3(CCC(=O)[C@H]32)[C@@H](C)[C@@H]1O | 0.5 (≈ 0.679 µM) | 0.5 (≈ 0.679 µM) | 1 (≈ 1.36 µM) | 0.5 (≈ 0.679 µM) | > 32 | 1 (≈ 1.36 µM) | 0.5 (≈ 0.679 µM) | 1 (≈ 1.36 µM) | 0.5 (≈ 0.679 µM) | > 32 | 1 |
| C=C[C@]1(C)C[C@@H](OC(=O)CSc2ccccc2NC(=O)Cn2cc(CN3CCN(c4ccc(OC)cc4)CC3)nn2)[C@]2(C)[C@H](C)CC[C@]3(CCC(=O)[C@H]32)[C@@H](C)[C@@H]1O | 1 (≈ 1.25 µM) | 0.5 (≈ 0.626 µM) | 1 (≈ 1.25 µM) | 1 (≈ 1.25 µM) | > 32 | 1 (≈ 1.25 µM) | 0.5 (≈ 0.626 µM) | 1 (≈ 1.25 µM) | 2 (≈ 2.5 µM) | > 32 | 1 |
| C=C[C@]1(C)C[C@@H](OC(=O)CSc2ccccc2NC(=O)Cn2cc(CN3CCN(c4cccc(O)c4)CC3)nn2)[C@]2(C)[C@H](C)CC[C@]3(CCC(=O)[C@H]32)[C@@H](C)[C@@H]1O | 0.25 (≈ 0.318 µM) | 0.25 (≈ 0.318 µM) | 0.25 (≈ 0.318 µM) | 0.5 (≈ 0.637 µM) | > 32 | 0.5 (≈ 0.637 µM) | 0.5 (≈ 0.637 µM) | 0.5 (≈ 0.637 µM) | 1 (≈ 1.27 µM) | > 32 | 1 |
| C=C[C@]1(C)C[C@@H](OC(=O)CSc2ccccc2NC(=O)Cn2cc(CN3CCN(C)CC3)nn2)[C@]2(C)[C@H](C)CC[C@]3(CCC(=O)[C@H]32)[C@@H](C)[C@@H]1O | 0.25 (≈ 0.354 µM) | 0.25 (≈ 0.354 µM) | 0.5 (≈ 0.707 µM) | 0.5 (≈ 0.707 µM) | > 32 | 0.5 (≈ 0.707 µM) | 0.5 (≈ 0.707 µM) | 1 (≈ 1.41 µM) | 2 (≈ 2.83 µM) | > 32 | 1 |
| C=C[C@]1(C)C[C@@H](OC(=O)CO)[C@]2(C)[C@H](C)CC[C@]3(CCC(=O)[C@H]32)[C@@H](C)[C@@H]1O [PLEUROMULIN] | 2 (≈ 5.28 µM) | 1 (≈ 2.64 µM) | 2 (≈ 5.28 µM) | 2 (≈ 5.28 µM) | – | 4 (≈ 10.6 µM) | 2 (≈ 5.28 µM) | 4 (≈ 10.6 µM) | 4 (≈ 10.6 µM) | – | – |
| C=C[C@]1(C)C[C@@H](OC(=O)CSc2ccccc2NC(=O)Cn2cc(CN3CCC(O)CC3)nn2)[C@]2(C)[C@H](C)CC[C@]3(CCC(=O)[C@H]32)[C@@H](C)[C@@H]1O | 1 (≈ 1.41 µM) | 1 (≈ 1.41 µM) | 1 (≈ 1.41 µM) | 1 (≈ 1.41 µM) | > 32 | 2 (≈ 2.83 µM) | 1 (≈ 1.41 µM) | 1 (≈ 1.41 µM) | 2 (≈ 2.83 µM) | > 32 | 1 |
| C=C[C@]1(C)C[C@@H](OC(=O)CSc2ccccc2NC(=O)Cn2cc(CN3CCN(c4ccccc4[N+](=O)[O-])CC3)nn2)[C@]2(C)[C@H](C)CC[C@]3(CCC(=O)[C@H]32)[C@@H](C)[C@@H]1O | 0.5 (≈ 0.614 µM) | 0.25 (≈ 0.307 µM) | 0.5 (≈ 0.614 µM) | 0.5 (≈ 0.614 µM) | > 32 | 1 (≈ 1.23 µM) | 0.25 (≈ 0.307 µM) | 1 (≈ 1.23 µM) | 2 (≈ 2.46 µM) | > 32 | 1 |
| C=C[C@]1(C)C[C@@H](OC(=O)CSc2ccccc2NC(=O)Cn2cc(CN3CCN(c4ccccc4Cl)CC3)nn2)[C@]2(C)[C@H](C)CC[C@]3(CCC(=O)[C@H]32)[C@@H](C)[C@@H]1O | 1 (≈ 1.24 µM) | 1 (≈ 1.24 µM) | 2 (≈ 2.49 µM) | 2 (≈ 2.49 µM) | > 32 | 2 (≈ 2.49 µM) | 2 (≈ 2.49 µM) | 2 (≈ 2.49 µM) | 4 (≈ 4.98 µM) | > 32 | 1 |
| C=C[C@]1(C)C[C@@H](OC(=O)CSc2ccccc2NC(=O)Cn2cc(CN3CCN(c4ccc(O)cc4)CC3)nn2)[C@]2(C)[C@H](C)CC[C@]3(CCC(=O)[C@H]32)[C@@H](C)[C@@H]1O | 2 (≈ 2.55 µM) | 2 (≈ 2.55 µM) | 2 (≈ 2.55 µM) | 2 (≈ 2.55 µM) | > 32 | 4 (≈ 5.1 µM) | 4 (≈ 5.1 µM) | 4 (≈ 5.1 µM) | 8 (≈ 10.2 µM) | > 32 | 1 |
